Screening data: PubChem, several laboratories
The list is not random: actives were taken first. Their share in the collection is about 2%.
Myeloid diff MLP: myeloid differentiation induction. ER-HoxA9 myeloid progenitors, lysozyme-GFP differentiation, flow cytometry. calls only at 10 µM. 360,000 compounds, 1% hits;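 active = normalized GFP-positive differentiation at or above the plate's own cutoff, the solvent-only control mean plus 3 SD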;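 also: cells exposed to compound for four days before flow analysis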
FXN GAA850 act: increases GAA850 frataxin promoter reporter activity. HEK293 lucGAA850 FXN promoter luciferase reporter, 24 h; percent of 10 µM SAHA response. 360,000 compounds, 0.56% hits. activation, % at 6 µM;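 active = activation above the average of all compounds screened plus 3 SD, cutoff fixed separately per campaign, cut at about 7.5% in these data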;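 also: 0% = DMSO wells and 100% = 10 µM SAHA wells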
NR2E3 ag-1: activates human NR2E3 receptor. CHO-S Gal4-NCOR/VP16-NR2E3 two-hybrid, luciferase. AID 602229. 360,000 compounds, 0.35% hits. Q9Y5X4. inhibition of corepressor binding, % at 3.98 µM;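 active = inhibition above the mean of all tested compounds plus 3 SD, cut at about 70% in these data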;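 also: 0% = DMSO with NR2E3 transfected cells and 100% = cells lacking NR2E3 construct; higher means lower luciferase signal from less NR2E3 corepressor binding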
Target sequence (Q9Y5X4 whole entry, looked up, the tested form may be a part): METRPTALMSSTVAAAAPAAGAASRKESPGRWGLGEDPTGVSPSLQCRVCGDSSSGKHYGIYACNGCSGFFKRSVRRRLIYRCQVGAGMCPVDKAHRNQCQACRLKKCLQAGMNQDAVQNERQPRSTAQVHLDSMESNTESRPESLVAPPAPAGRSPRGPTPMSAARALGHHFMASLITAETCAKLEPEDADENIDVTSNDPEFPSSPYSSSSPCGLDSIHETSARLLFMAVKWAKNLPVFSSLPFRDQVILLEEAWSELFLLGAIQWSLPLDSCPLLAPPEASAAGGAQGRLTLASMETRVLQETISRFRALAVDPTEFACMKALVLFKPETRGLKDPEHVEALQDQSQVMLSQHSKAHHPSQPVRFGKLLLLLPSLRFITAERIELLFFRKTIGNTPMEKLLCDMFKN
T cell modulator: modulates CD8 T cell binding to vesicles; 2C CD8+ T cell-vesicle binding, flow cytometry; stronger effect = lower value; response (vesicle binding), % at 7 µM; 330,000 compounds, 0.068% hits; AID 2052;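 active = response, share of CD8 T cells binding vesicles, and their 90th percentile fluorescence all below set limits, cut at about 80% in these data, passing the limit was not always enough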;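 also: values below 100% mean blocked vesicle binding to the CD8+ T cells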
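Assay system – 2C mouse CD8+ T cells · Also added – QL9-loaded Drosophila micro-vesicles · Timing – Cell–vesicle co-incubation 1.5 h at 37 °C, staining 20 min on ice · Signal – flow cytometry of vesicle-bound cells · Measure – percent CD8+ FL2 mean versus row control · Controls – Peptide-free naked vesicles (low) and QL9 vesicles with 0.7% DMSO vehicle (high)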
NR2E3 ag-2: agonists of human nuclear receptor NR2E3 | Q9Y5X4 | GST-NR2E3/biotin-RetCOR TR-FRET, 1536-well | inhibition of corepressor binding, % at 4.78 µM | 320,000 compounds, 0.12% hits | AID 2300;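 active = percent inhibition above the cutoff of mean plus 3 SD of all tested compounds, set per screening campaign, cut at about 20% in these data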;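 also: 0% = DMSO wells and 100% = biotin wells as full block of FRET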
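System: GST-tagged NR2E3 plus biotinylated RetCOR corepressor; Amount: 1.35 nM GST-tagged NR2E3 final; Dosing: single nominal compound dose of 4.8 µM; Schedule: 5 h incubation at 4 °C; Technique: TR-FRET with europium anti-GST and streptavidin-D2, 340 nm excitation; Controls: biotin wells as high control, 0.6% DMSO wells as low control.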
The depositor's hits bear a star; i = inactive; ? = inconclusive; / = no result shown; + = active, no number.

SMILES	Myeloid diff MLP	FXN GAA850 act	NR2E3 ag-1	T cell modulator	NR2E3 ag-2
O=C(NCCN1CCC(n2c(=O)[nH]c3ccccc32)CC1)N1c2ccccc2Sc2ccccc21	i	/	16.1	/	/
O=C(NCc1ccc2c(c1)OCO2)c1nnc(Cc2ccc(F)cc2)o1	i	-1.6	-12.0	190.5	5.5
CC(C)C[C@H]1CNC(=S)N1C[C@H]1CCCN1C[C@H](Cc1ccccc1)N1C[C@H](Cc2ccc(O)cc2)N(CC2CCCCC2)C1=S	+	/	9.4	/	/
Cc1ccc(C)c(OCc2ccc(C(=O)NN)o2)c1	+	-2.5	-18.8	293.8	2.2
COc1ccc(Cl)c(Cn2c(NCc3ccco3)nc3c2c(=O)n(C)c(=O)n3C)c1	i	-1.2	72.1*	163.0	1.4
CN1C(=O)NC(c2cccc([N+](=O)[O-])c2)C2=C1CC(C)(C)CC2=O (stereo not given)	i	2.1	-17.5	280.8	2.3
Cc1cc(NC(=O)CSc2nc(CCC3CCCC3)nc3ccccc23)no1	+	2.1	9.5	393.1	2.0
CSc1nc(N)nc(SCC(=O)C(C)(C)C)c1C#N	i	1.9	-11.4	402.3	0.3
O=C(c1cc(COc2ccc(-n3cncn3)cc2)on1)N1CCCC1	i	4.0	-10.9	422.1	0.9
Cc1ccc(S(=O)(=O)N2[C@@H](c3ccc(Cl)cc3)C(C(=O)OC(C)(C)C)=CC[C@H]2c2ccc(Cl)c(Cl)c2)cc1	i	/	-0.3	/	/
COCCNC(=O)c1cc(-c2ccc(-c3ccccc3)cc2)nc2ccccc12	+	-4.3	-79.7	313.1	3.6
Cc1cc(C(=O)NCc2ccco2)on1	i	1.1	-28.4	610.3	2.1
CCN(C(=O)CSc1nnc2ccccn12)c1c(N)n(Cc2ccccc2)c(=O)[nH]c1=O	i	-1.7	-7.5	0.0	3.0
Cc1ccc(C[n+]2ccccc2)cc1	+	-1.7	-24.0	328.0	0.3
c1ccc(-c2csc3nnc(SCc4ccc5c(c4)OCO5)n23)cc1	+	2.8	6.4	339.2	0.3
CCOC(=O)[C@]12CCC=C1N(Cc1ccccc1)C(=O)[C@H](CC(=O)NCCCCc1ccccc1)C2	i	/	3.8	/	/
S=c1[nH]nc(C2CCCCC2)n1/N=C/C(Cl)=C\c1ccccc1	+	1.3	3.8	393.7	-0.9
O=C(/C=C/c1ccc2ccccc2n1)c1cc(Cl)ccc1O	+	3.3	-78.5	533.2	5.4
COc1ccc(NS(=O)(=O)c2cc(N/C(=N\S(=O)(=O)c3ccccc3)c3ccc(F)cc3)ccc2Cl)cc1	+	-1.8	4.2	665.2	-1.2
Clc1ccc(-c2nc3ncccn3c2Cl)cc1	i	13.4*	-82.6	222.4	-2.6
CC(C)OCCCn1c(=O)c2ccccc2n2c(CCC(=O)NC3CCN(Cc4ccccc4)CC3)nnc12	i	1.5	4.9	260.7	2.9
COc1ccc(OCC(O)CN2C(=O)c3ccccc3C2=O)cc1 (stereo not given)	+	1.2	-67.6	337.8	0.0
O=C(CNC(=O)c1ccco1)N=Nc1c(O)[nH]c2ccc(Br)cc12	+	2.5	-9.0	645.9	-7.9
CCN1CCN(CCCNC(=O)c2ccc(NC(=O)C3=C(C)OCCS3)cc2)CC1	i	0.9	-24.8	i	3.2
CCCC(=O)c1ccc(N2CCN(C(=O)c3ccccc3)CC2)c(F)c1	i	-0.1	18.2	226.5	2.5
SMILES	Myeloid diff MLP	FXN GAA850 act	NR2E3 ag-1	T cell modulator	NR2E3 ag-2
COc1ccc(C2C3=C(CC(C)(C)CC3=O)Nc3c2c(=O)[nH]c2nc(C)nn32)cc1 (stereo not given)	+	-3.2	-4.6	949.9	-2.5
COc1cccc(NC(=O)CSc2nn3c(=O)c(C)nnc3s2)c1	i	-2.3	-32.5	294.9	3.1
CCC(C)(C(=O)NC1CCCC1)N(Cc1ccco1)C(=O)c1ccc2c(c1)OCO2 (stereo not given)	+	-3.1	6.2	524.2	-0.2
CN(Cc1nccn1C)C(=O)c1cc(COc2ccc3ncccc3c2)on1	i	0.3	0.8	256.6	-2.5
Cc1cc(C)n2nc(NCc3ccccc3)nc2n1	i	1.1	-4.8	445.5	1.6
Cc1ccc2c(c1)CCCN2S(=O)(=O)c1cccc(C(=O)Nc2ccccc2C(=O)O)c1	i	-1.6	32.6	455.5	-3.5
CC1(c2ccc([N+](=O)[O-])cc2)NC(=O)N(CC(=O)Nc2ccc(N3CCCCC3)cc2)C1=O (stereo not given)	+	-0.9	20.6	i	0.1
CN1CCc2c(sc3c2C(=O)NC(c2ccco2)N3)C1 (stereo not given)	i	6.1	-7.3	835.1	-1.9
Cc1ccc(N2CC(C(N)=O)CC2=O)cc1 (stereo not given)	i	-1.7	-18.9	294.8	-0.6
COC(=O)c1ccc2nc(-c3cccc(Cl)c3)c(Cc3cccc(F)c3)n2c1	i	/	-9.3	/	/
COc1ccc(C(=O)C2CCCN(Cc3ccc(C#CCCO)cc3)C2)cc1F (stereo not given)	+	-3.3	0.3	322.2	-1.6
C=C1/C=C(\C)[C@](C)(O)C[C@H](O)CC(=O)[C@H](O)[C@@H](O)[C@H](C)C[C@H](C)OC(=O)/C(C)=C/CC/C=C/[C@@H]2O[C@H]2C[C@H](C)C1	/	/	/	753.7	/
Cc1ccc(-c2cn(-c3ccc(SC(F)F)cc3)c3[n+]2CCC3)cc1	+	-2.7	3.0	134.7	-5.3
Cc1ccc2c(CN3CCCc4ccccc43)cc(=O)oc2c1C	+	1.2	-37.5	305.0	0.1
Cc1ccc(C(=O)NCCn2c(N)c(C#N)c3nc4ccccc4nc32)cc1	+	-5.9	-4.3	310.0	1.7
O=C(CSc1nnnn1-c1ccccc1)NCc1cccs1	+	0.9	15.4	456.1	1.4
CCCCCCSc1ccc([C@@H]2[C@H]3C(=O)N(C)C(=O)[C@H]3[C@]3(C(=O)OC)CCCCN23)cc1OC	+	-0.5	-48.2	569.5	2.9
C[C@@H]1CN([C@H](C)CO)C(=O)c2cc(Br)cnc2O[C@H]1CN(C)Cc1ccccc1	i	-0.8	-10.9	/	/
COc1ccc(-c2c(C#N)c(SCC(=O)c3cc4ccccc4oc3=O)nc(C)c2C(=O)Nc2ccccc2)cc1	?	-0.1	-7.3	512.4	9.2
CC(C)OC(=O)CSc1nnc(CNc2ccc(Cl)cc2)n1C	i	-1.0	-19.0	178.5	2.5
COC(=O)/C=C1/S/C(=N/NC(=O)c2ccccc2OC)NC1=O	+	-0.7	-17.2	371.7	-0.5
C(=C/c1nccc2c1[nH]c1ccccc12)/c1ccc2c(c1)OCO2	+	1.5	-147.6	/	/
Cc1cccc(NC(=O)CS(=O)(=O)c2cn(C)c3ccccc23)c1C	+	0.7	-23.1	201.4	-4.1
CCOC(=O)c1csc(NC(=O)c2ccc3c(c2)OCCO3)n1	i	6.1	-80.4	486.2	-1.9
COc1ccc([C@H]2CC(=O)C=C(c3cc(OC)ccc3OC)C2)cc1	+	-2.7	-39.8	468.1	-1.7
COc1ccc(C(=O)/C=C/c2ccc(N(C)C)cc2)c(OC)c1	+	-0.8	-20.6	344.1	0.4
O=C(NCc1ccc(Cl)cc1)c1ccc(-c2ccc(F)c(F)c2)c2ccoc12	i	-0.8	-28.9	/	/
